What follows are compounds tested on Nucleic Acid (assay: Compound was tested for inhibition activity against HPV-E2 DNA-binding domain (DBD) (human papillomavirus E2) binding to DNA).
Type: nucleic-acid assay
In short: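 Filter-binding assay: binding reactions at room temperature for 10 min in binding buffer (20 mM Tris-HCl pH 7.5, 100 mM NaCl, 5 mM DTT, 1 mM EDTA, BSA) with 4 nM DNA and 400 nM E2 DBD. Compounds were added from DMSO stocks at various concentrations. Mixtures were filtered through nitrocellulose, washed with buffer lacking BSA and counted by scintillation. IC50 was read from concentration versus percent inhibition plots.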

Point of comparison: `O=C(O)c1ccc(-c2cc(Cl)cc(Cl)c2)cc1`, IC50 150 µM. Against it:
- O=C(O)/C=C/C=C/c1cccc(Oc2cc(Cl)cc(Cl)c2)c1 — 15-fold lower, 10 µM
- O=C(O)/C=C/C=C/c1ccc(Oc2ccccc2)cc1 — 2-fold lower, 75 µM
- O=C(O)c1ccc(-c2ccccc2)cc1 — higher, > 1000 µM
- O=C(O)CCCc1ccc(Oc2ccccc2)cc1 — higher, > 1000 µM

These compounds were tested against Regulatory protein E2 (Human papillomavirus type 31) (assay: Dissociation constant after binding to human papillomavirus E2 DNA-binding domain (DBD) by observing the changes in [15N]-HSQC spectra.).

Point of comparison: `O=C(O)CCc1ccc(Oc2ccccc2)cc1`, Kd 2300 µM. Against it:
- CN(C)c1ccc(-c2ccc(C(=O)O)cc2)cc1 — 3-fold higher, 6800 µM
- Cc1ccccc1-c1ccc(C(=O)O)cc1 — within 1.5-fold, 2700 µM
- O=C(O)c1ccc(-c2cccc(Cl)c2)cc1 — 1.9-fold lower, 1200 µM
- O=C(O)c1ccc(-c2ccc(Oc3ccccc3)cc2)cc1 — within 1.5-fold, 2100 µM
- Cc1cccc(-c2ccc(C(=O)O)cc2)c1 — within 1.5-fold, 1900 µM
- O=C(O)c1ccc(-c2cccc(F)c2)cc1 — within 1.5-fold, 1600 µM
- O=C(O)/C=C/C=C/c1ccc(Oc2ccccc2)cc1 — 6.6-fold lower, 350 µM
- O=C(O)CCCCc1ccc(Oc2ccccc2)cc1 — 2.7-fold lower, 850 µM
- O=C(O)c1ccc(-c2cc(Cl)cc(Cl)c2)cc1 — 38-fold lower, 60 µM
- O=C(O)c1ccc(-c2ccc(Cl)c(Cl)c2)cc1 — 2.9-fold higher, 6600 µM
- O=C(O)Cc1cccc(Oc2ccccc2)c1 — higher, > 10000 µM
- O=C(O)c1ccc(-c2ccc(Cl)cc2Cl)cc1 — 1.5-fold higher, 3500 µM
- Nc1cccc(-c2ccc(C(=O)O)cc2)c1 — higher, > 10000 µM
- O=C(O)c1ccc(-c2ccc(C(F)(F)F)cc2)cc1 — 1.5-fold lower, 1500 µM
- COc1ccc(-c2ccc(C(=O)O)cc2)cc1 — 3.8-fold higher, 8800 µM
- O=C(O)c1ccc(-c2cc(C(F)(F)F)cc(C(F)(F)F)c2)cc1 — higher, > 10000 µM
- O=C(O)c1ccc(-c2ccc([N+](=O)[O-])c(Cl)c2)cc1 — higher, > 10000 µM
- O=C(O)c1ccc(-c2cccc(C(F)(F)F)c2)cc1 — 7.2-fold lower, 320 µM
- O=C(O)CCCc1ccc(Oc2ccccc2)cc1 — within 1.5-fold, 1900 µM
- CC(C)(C)c1ccc(-c2ccc(C(=O)O)cc2)cc1 — higher, > 10000 µM
- O=C(O)c1ccc(-c2cccc([N+](=O)[O-])c2)cc1 — 3.9-fold higher, 8900 µM
- COc1ccccc1-c1ccc(C(=O)O)cc1 — within 1.5-fold, 1700 µM
- O=C(O)c1ccc(-c2ccc(O)cc2)cc1 — higher, > 10000 µM
